Measurements published in ChEMBL document CHEMBL1153113, “Discovery of potent, selective, and orally bioavailable PDE5 inhibitor: Methyl-4-(3-chloro-4-methoxybenzylamino)-8-(2-hydroxyethyl)-7-methoxyquinazolin-6-ylmethylcarbamate (CKD 533)” (Bioorg Med Chem Lett, 2010).
The source made the active and inactive calls. The calls are words filed in the database; no cut-off is given here.

Columns and labels:
[1] = biological target: cGMP-specific 3',5'-cyclic phosphodiesterase (Bos taurus, UniProt Q28156); test: Inhibition of bovine platelet PDE5
Liver microsomes = test: Metabolic stability in human liver microsomes; type: ADME, Microsome
Procedure, shortened: (§1)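 Liver microsomes (human, rat or rabbit) incubated with compound (5) in pH 7.4 phosphate buffer with an NADPH-regenerating system (2.5 mM MgCl2, 2.5 mM glucose-6-phosphate, 1 mM NADP, 1 U/ml G6P dehydrogenase) at 37 °C for 1 h. Human microsomes at 1.25 mg/ml. Read-out was % parent remaining; metabolites analysed by LC/MS.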

[2] = Metabolic stability in human liver microsomes assessed as compound remaining after 1 hr; type: ADME, Microsome; settings: read-out: Stability; procedure, shortened: as §1
[3] = Metabolic stability in rat liver microsomes assessed as compound remaining after 1 hr; type: ADME, Microsome; settings: read-out: Stability; procedure, shortened: as §1
[4] = Metabolic stability in rabbit liver microsomes assessed as compound remaining after 1 hr; type: ADME, Oryctolagus cuniculus, Microsome; settings: read-out: Stability; procedure, shortened: as §1
[5] = biological target: T1, Rod cGMP-specific 3',5'-cyclic phosphodiesterase subunit alpha (Bos taurus, UniProt P11541); test: Inhibition of bovine retina PDE6
T1 sequence (P11541 whole entry): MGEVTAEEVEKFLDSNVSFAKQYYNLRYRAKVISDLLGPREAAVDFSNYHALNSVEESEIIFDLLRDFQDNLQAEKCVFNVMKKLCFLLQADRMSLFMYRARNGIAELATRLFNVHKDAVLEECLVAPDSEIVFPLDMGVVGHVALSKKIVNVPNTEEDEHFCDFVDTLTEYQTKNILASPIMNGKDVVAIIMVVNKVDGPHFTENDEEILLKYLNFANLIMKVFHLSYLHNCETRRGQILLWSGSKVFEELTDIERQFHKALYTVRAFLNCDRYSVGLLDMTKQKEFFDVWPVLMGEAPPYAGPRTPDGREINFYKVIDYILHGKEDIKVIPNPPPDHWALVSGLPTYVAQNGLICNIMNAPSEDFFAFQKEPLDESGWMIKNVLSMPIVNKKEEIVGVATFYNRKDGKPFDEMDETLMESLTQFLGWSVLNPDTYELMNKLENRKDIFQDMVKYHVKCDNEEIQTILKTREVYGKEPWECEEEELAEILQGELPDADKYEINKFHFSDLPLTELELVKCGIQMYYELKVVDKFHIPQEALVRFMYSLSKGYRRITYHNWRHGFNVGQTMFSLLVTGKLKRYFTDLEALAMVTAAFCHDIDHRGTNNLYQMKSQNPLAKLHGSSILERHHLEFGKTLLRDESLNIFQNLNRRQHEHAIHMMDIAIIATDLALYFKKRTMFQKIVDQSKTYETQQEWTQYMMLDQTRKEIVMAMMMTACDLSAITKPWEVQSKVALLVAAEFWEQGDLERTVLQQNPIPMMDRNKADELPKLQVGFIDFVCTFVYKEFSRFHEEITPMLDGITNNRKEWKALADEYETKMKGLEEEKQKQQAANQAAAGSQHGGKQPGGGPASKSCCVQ

[6] = biological target: Dual 3',5'-cyclic-AMP and -GMP phosphodiesterase 11A (Homo sapiens, UniProt Q9HCR9); test: Inhibition of human recombinant PDE11
Sequence of Dual 3',5'-cyclic-AMP and -GMP phosphodiesterase 11A (Q9HCR9 whole entry): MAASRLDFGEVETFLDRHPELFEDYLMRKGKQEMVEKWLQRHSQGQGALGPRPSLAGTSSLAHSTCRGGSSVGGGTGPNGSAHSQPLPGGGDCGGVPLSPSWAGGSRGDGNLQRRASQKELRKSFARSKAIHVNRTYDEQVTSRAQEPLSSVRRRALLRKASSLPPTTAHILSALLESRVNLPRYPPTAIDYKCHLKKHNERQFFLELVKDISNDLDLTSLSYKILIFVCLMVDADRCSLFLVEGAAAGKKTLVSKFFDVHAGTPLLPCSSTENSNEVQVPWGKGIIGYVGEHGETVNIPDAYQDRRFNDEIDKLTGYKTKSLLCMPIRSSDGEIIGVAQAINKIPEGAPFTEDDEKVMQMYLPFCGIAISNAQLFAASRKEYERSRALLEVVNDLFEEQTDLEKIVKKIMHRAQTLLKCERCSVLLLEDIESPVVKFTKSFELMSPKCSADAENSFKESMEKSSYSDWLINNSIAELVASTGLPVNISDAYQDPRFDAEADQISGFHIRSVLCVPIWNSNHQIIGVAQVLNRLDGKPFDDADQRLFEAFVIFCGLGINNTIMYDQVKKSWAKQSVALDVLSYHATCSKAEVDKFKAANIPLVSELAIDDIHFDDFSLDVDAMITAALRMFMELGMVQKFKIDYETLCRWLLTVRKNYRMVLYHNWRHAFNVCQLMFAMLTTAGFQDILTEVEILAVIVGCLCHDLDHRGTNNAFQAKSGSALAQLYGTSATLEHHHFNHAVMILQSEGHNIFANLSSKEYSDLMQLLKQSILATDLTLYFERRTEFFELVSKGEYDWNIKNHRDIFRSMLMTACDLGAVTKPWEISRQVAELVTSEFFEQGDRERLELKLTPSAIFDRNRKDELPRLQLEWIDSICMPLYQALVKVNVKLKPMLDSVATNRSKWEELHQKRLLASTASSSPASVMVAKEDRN

Oryctolagus cuniculus [7] = test: Inhibition of erectile dysfunction in New Zealand white rabbit assessed as induction of SNP-potentiated penile erection at 3 mg/kg, po after 2 hrs; type: functional, organism-based; set-up: dose 3 mg/kg
Procedure, shortened: (§2)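 Conscious New Zealand white rabbits, 3–4 kg, n = 4. Compound given orally, dissolved in distilled water. SNP (0.1 mg/kg in saline) injected 2 h later. Penile length (covered plus mucosa area) measured in cm with sliding calipers over a total of 2 h after dosing.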

[8] = Tmax in rat at 10 mg/kg, po; type: ADME, organism-based; set-up: dose 10 mg/kg, route oral; settings: in vivo
Procedure, shortened: (§3)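 Oral dosing at 10 mg/kg in 0.5% Tween 80, given as the HCl salt, with n = 4 animals per species. Plasma PK parameters were determined: Tmax, Cmax, half-life and AUClast.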

[9] = Cmax in rat at 10 mg/kg, po; type: ADME, organism-based; set-up: dose 10 mg/kg, route oral; settings: in vivo; procedure, shortened: as §3
[10] = Half life in rat at 10 mg/kg, po; type: ADME, organism-based; set-up: dose 10 mg/kg, route oral; settings: in vivo; procedure, shortened: as §3
[11] = AUClast in rat at 10 mg/kg, po; type: ADME, organism-based; set-up: time 0 - last, dose 10 mg/kg, route oral; settings: plasma; procedure, shortened: as §3
[12] = Tmax in rabbit at 10 mg/kg, po; type: ADME, organism-based, Oryctolagus cuniculus; set-up: dose 10 mg/kg, route oral; settings: in vivo; procedure, shortened: as §3
[13] = Cmax in rabbit at 10 mg/kg, po; type: ADME, organism-based, Oryctolagus cuniculus; set-up: dose 10 mg/kg, route oral; settings: in vivo; procedure, shortened: as §3
[14] = Half life in rabbit at 10 mg/kg, po; type: ADME, organism-based, Oryctolagus cuniculus; set-up: dose 10 mg/kg, route oral; settings: in vivo; procedure, shortened: as §3
[15] = AUClast in rabbit at 10 mg/kg, po; type: ADME, organism-based, Oryctolagus cuniculus; set-up: time 0 - last, dose 10 mg/kg, route oral; settings: plasma; procedure, shortened: as §3
[16] = Permeability across human Caco-2 cells; type: ADME, cell-based; settings: read-out: permeability
Oryctolagus cuniculus [17] = test: Inhibition of erectile dysfunction in New Zealand white rabbit assessed as induction of SNP-potentiated penile erection at 0.3 mg/kg, po after 2 hrs; type: functional, organism-based; set-up: dose 0.3 mg/kg; procedure, shortened: as §2
[18] = Inhibition of bovine heart PDE1; set-up: species or system Bos taurus
Procedure, shortened: (§4)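 Enzyme sources: PDE1 from bovine heart, PDE2 from bovine heart, PDE3 from bovine platelet, PDE4 human recombinant, PDE6 from bovine retina, PDE11 human recombinant. IC50 values are the mean of more than 2 determinations.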

[19] = Inhibition of bovine heart PDE2; set-up: species or system Bos taurus; procedure, shortened: as §4
[20] = Inhibition of bovine platelet PDE3; set-up: species or system Bos taurus; procedure, shortened: as §4
Phosphodiesterase 4 = Phosphodiesterase 4 (Homo sapiens, UniProt P27815+Q08499+Q07343+Q08493); test: Inhibition of human recombinant PDE4; type: protein assay; procedure, shortened: as §4
[21] = Aqueous solubility of the compound; type: physicochemical; settings: aqueous medium
[22] = Cytotoxicity against mouse L5178Y cells; type: cell-based
hERG (KCNH2) = hERG (KCNH2) (Homo sapiens, UniProt Q12809); test: Inhibition of human ERG at 10 uM
Sequence of hERG (KCNH2) (Q12809 whole entry): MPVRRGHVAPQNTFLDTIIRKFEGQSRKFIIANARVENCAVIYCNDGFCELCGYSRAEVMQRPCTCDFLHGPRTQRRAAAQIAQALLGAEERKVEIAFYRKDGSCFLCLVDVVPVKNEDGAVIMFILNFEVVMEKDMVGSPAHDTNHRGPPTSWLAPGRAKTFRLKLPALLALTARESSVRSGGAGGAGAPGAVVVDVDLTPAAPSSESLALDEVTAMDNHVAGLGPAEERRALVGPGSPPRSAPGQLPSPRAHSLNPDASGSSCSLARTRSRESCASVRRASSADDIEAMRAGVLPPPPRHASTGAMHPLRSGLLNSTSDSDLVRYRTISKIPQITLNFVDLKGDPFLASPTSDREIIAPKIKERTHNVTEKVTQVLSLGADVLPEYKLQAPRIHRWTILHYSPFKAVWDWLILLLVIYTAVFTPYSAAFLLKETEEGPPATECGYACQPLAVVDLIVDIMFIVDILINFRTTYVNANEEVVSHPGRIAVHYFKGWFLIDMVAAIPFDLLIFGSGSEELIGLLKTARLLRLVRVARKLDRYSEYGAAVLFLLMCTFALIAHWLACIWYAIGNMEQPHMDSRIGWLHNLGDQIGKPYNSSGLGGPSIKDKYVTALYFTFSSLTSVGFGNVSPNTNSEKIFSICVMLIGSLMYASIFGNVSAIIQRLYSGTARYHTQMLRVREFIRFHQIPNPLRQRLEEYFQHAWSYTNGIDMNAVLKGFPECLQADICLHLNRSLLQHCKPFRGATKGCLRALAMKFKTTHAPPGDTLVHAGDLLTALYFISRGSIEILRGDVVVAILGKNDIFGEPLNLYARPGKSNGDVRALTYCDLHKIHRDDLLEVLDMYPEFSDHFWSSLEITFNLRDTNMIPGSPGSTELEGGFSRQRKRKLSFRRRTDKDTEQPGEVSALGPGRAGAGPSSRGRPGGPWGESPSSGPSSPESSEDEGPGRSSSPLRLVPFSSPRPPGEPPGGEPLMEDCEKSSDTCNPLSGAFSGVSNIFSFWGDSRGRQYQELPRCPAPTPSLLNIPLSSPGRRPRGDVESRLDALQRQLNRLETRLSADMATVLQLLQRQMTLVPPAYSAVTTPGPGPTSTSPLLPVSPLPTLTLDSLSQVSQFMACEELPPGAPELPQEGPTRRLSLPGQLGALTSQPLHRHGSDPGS

IC50 [1] [nM] | remaining at 1 h [2] [%] | IC50 [5] [nM] | IC50 [6] [nM] | SMILES | other results
11 |  |  |  | COc1ccc(CNc2ncnc3c(CCO)c(OC)c(NS(C)(=O)=O)cc23)cc1Cl | Stability (Liver microsomes): Unstable
 | 3 |  |  | CCC(=O)Nc1cc2c(NCc3ccc(OC)c(Cl)c3)ncnc2c(CCO)c1OC | remaining at 1 h [3]: 96%; remaining at 1 h [4]: 85%
3 | 72 | 710 | 5700 | COC(=O)Nc1cc2c(NCc3ccc(OC)c(Cl)c3)ncnc2c(CCO)c1OC | 
 |  | 3000 |  | CN1CC(=O)N2[C@H](c3ccc4c(c3)OCO4)c3[nH]c4ccccc4c3C[C@@H]2C1=O | inhibition (Oryctolagus cuniculus [7]): Active
 |  |  |  | COC(=O)N(C)c1cc2c(NCc3ccc(OC)c(Cl)c3)ncnc2c(CCO)c1OC.Cl | Tmax [8]: 0.2 h; Cmax [9]: 420 ng/mL; half-life [10]: 2.25 h; AUC(0-t) [11]: 540 ng·h/mL; Tmax [12]: 2.4 h; Cmax [13]: 870 ng/mL; half-life [14]: 4.2 h; AUC(0-t) [15]: 2760 ng·h/mL
1 | 16 | 320 | 5200 | CCC(=O)N(C)c1cc2c(NCc3ccc(OC)c(Cl)c3)ncnc2c(CCO)c1OC | remaining at 1 h [3]: > 90%; remaining at 1 h [4]: > 90%; inhibition (Oryctolagus cuniculus [7]): Active; Papp [16]: 17 ×10⁻⁶ cm/s
 |  |  |  | COC(=O)N(C)c1cc2c(NCc3ccc(OC)c(Cl)c3)ncnc2c(CCO)c1OC [listing 1 of 2 here] | inhibition (Oryctolagus cuniculus [17]): Active
1 | 25 | 340 |  | COc1ccc(CNc2ncnc3c(CCO)c(OC)c(N(C)C(=O)C4CC4)cc23)cc1Cl | 
0.6 | 85 | 140 | 12000 | COC(=O)N(C)c1cc2c(NCc3ccc(OC)c(Cl)c3)ncnc2c(CCO)c1OC [listing 2 of 2 here] | Papp [16]: 35 ×10⁻⁶ cm/s; IC50 [18]: 12000 nM; IC50 [19]: 32000 nM; IC50 [20]: 43000 nM; IC50 (Phosphodiesterase 4): 84000 nM; solubility [21]: > 2000 µg/mL; CC50 [22]: 85000 nM; inhibition at 10 µM (hERG (KCNH2)): < 20%
1 | 5.5 |  |  | CCC(=O)N(CC)c1cc2c(NCc3ccc(OC)c(Cl)c3)ncnc2c(CCO)c1OC | 
17 |  | 600 | 5000 | CCOC(=O)Nc1cc2c(NCc3ccc(OC)c(Cl)c3)ncnc2c(CCO)c1OC | 
3 | 4.8 | 1100 |  | COc1ccc(CNc2ncnc3c(CCO)c(OC)c(N(C)C(=O)C(C)C)cc23)cc1Cl | 
12 |  | 7950 |  | COc1ccc(CNc2ncnc3c(CCO)c(OC)c(NS(=O)(=O)N(C)C)cc23)cc1Cl | Stability (Liver microsomes): Unstable
